Mdm2 MdmX PPI: inhibitors of human Mdm2/MdmX interaction | O15151+Q00987 | SaOS-2 split-luciferase Mdm2/MdmX complementation, luminescence | inhibition, % at 8 µM | hit rate 3% among 330,000 | AID 485346;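 active means inhibition of at least 50% at 8 µM in the primary screen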
aSyn UTR inh: 5' untranslated region of α-synuclein, MLPCN primary screen; alpha-synuclein 5'UTR reporter, inhibitor activity; inhibition, % (tested at 7.5 µM); hit rate 0.82% among 300,000; in the data active means inhibition above about 60%;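 further: H4 neuroglioblastoma cells stably carrying SNCA 5'UTR luciferase fusion; 0% = DMSO wells and 100% = positive control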
VIM-2 inh: inhibitors of Pseudomonas aeruginosa VIM-2 metallo-beta-lactamase | purified VIM-2, nitrocefin hydrolysis, epi-absorbance fluorescence | inhibition, % at 5.6 µM | hit rate 0.89% among 290,000;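 active means inhibition above the mean of all tested compounds plus 3 SD, cutoff set per screening run, cut at about 7.5% in these data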;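 further: red hydrolysis product quenches plate fluorescence so inhibitors raise well fluorescence; 0% = enzyme with DMSO and 100% = DMSO without enzyme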
697 NFkB inh: inhibitors of the PMA/ionomycin-induced NF-kB reporter in 697 B cells. 697 B-cell NF-kB luciferase reporter, 16 h. inhibition, % at 4 µM. hit rate 0.33% among 330,000; in the data active means inhibition above about 35%
Jurkat NFkB inh: inhibitors of the PMA/ionomycin-induced NF-kB reporter in Jurkat cells. AID 435003. inhibition, % at 4 µM. hit rate 0.53% among 330,000. PMA/ionomycin-induced NF-kB luciferase reporter, luminescence; in the data active means inhibition above about 50%
IMP-1 inh: blocks Pseudomonas aeruginosa IMP-1 metallo-beta-lactamase. purified IMP-1, nitrocefin hydrolysis, epi-absorbance fluorescence. inhibition, % at 5.6 µM. hit rate 0.45% among 290,000. AID 1556;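 active means inhibition above the mean plus 3 SD of all compounds in the same screening run, cut at about 4.5% in these data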;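 further: 0% = IMP-1 with DMSO and 100% = DMSO wells lacking enzyme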
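assay system = purified recombinant IMP-1 metallo-beta-lactamase enzyme | schedule = 15 min preincubation plus 25 min reaction at 25 °C | signal = Epi-absorbance fluorescence, 480 nm excitation, 530 nm emission | read-out basis = percent inhibition from optical density relative to buffer-blank wells | controls = IMP-1 with DMSO as 0%, enzyme-free DMSO as 100%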
Mdm2-MdmX conf: human Mdm2/MdmX binding inhibition, confirmed; shares compounds with Mdm2 MdmX PPI; inhibition, % at 8 µM; hit rate 55% among 10,000; luminescent assay; in the data active means inhibition above about 40%
FLuc counter: inhibits full-length luciferase, flagging false Mdm2/MdmX hits; shares compounds with Mdm2 MdmX PPI; SaOS-2 full-length luciferase counterscreen, luminescence; inhibition, % at 8 µM; hit rate 77% among 6,200;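 active means mean inhibition at 8 µM reaching about 37%, which flags the compound as non-specific, limit read from the data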;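 further: p53-null SaOS-2 cells with luciferase driven by a doxycycline-inducible promoter; compound on cells about two nights before reading with doxycycline added after day one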
Active calls of the source: *; u = inconclusive; x = no result shown. This is a sample that favours compounds with a hit; in the whole collection about 4.7% have one here.

SMILES	Mdm2 MdmX PPI	aSyn UTR inh	VIM-2 inh	697 NFkB inh	Jurkat NFkB inh	IMP-1 inh	Mdm2-MdmX conf	FLuc counter
CCN(CC)S(=O)(=O)c1cccc(NC(=O)Nc2cccc(C(F)(F)F)c2)c1	68*	49	-3	-40	16	-4	93*	52*
CC1CCCC(C)N1CCCNC(=O)Cn1ncc2c3ccccc3n(C)c2c1=O (configuration not stated)	20	7	2	-7	-4	-1	x	x
Oc1ccccc1-c1nc(NCc2ccccc2)c2ccccc2n1	56*	5	3	9	12	-2	33	x
Cc1ccccc1CS(=O)(=O)c1cnc2ccccc2n1	55*	-18	-6	7	7	-3	24	x
CCN1CCN(c2cc(C)c3cc(NC(=O)c4cncc(Br)c4)ccc3n2)CC1	66*	-37	3	-6	-8	0	27	x
CC(C(=O)Nc1ccccc1)N1CCN(C(=O)c2ccco2)CC1 (configuration not stated)	17	x	x	9	-2	x	x	x
CCOC(=O)C(C)(C)N(Cc1cccc(C)c1)S(=O)(=O)c1ccc(Cl)c([N+](=O)[O-])c1	57*	-8	0	17	-1	1	16	x
Cc1[nH]nc(-c2ccc(OCc3cnn(-c4ccccc4)c3)c(C)c2O)c1Oc1ccccc1	56*	10	-3	9	4	-1	51*	53*
Cc1ccc(-n2cc(C(=O)c3ccc(N4CCN(C)CC4)cc3)nn2)cc1Cl	98*	-43	2	-62	-25	1	4	x
Cc1ccc(C(=O)c2cc([N+](=O)[O-])ccc2N2CCN(C)CC2)cc1	50*	u	0	-2	41	-3	60*	55*
COCCOC(=O)c1c(C)nc(SCC(=O)Nc2ccc(OC)cc2)c(C#N)c1-c1ccco1	-2	11	-1	7	1	-1	x	x
Cc1ccc(OCCN(C)C(=O)C2CCC(=O)N(CCCN3CCCC3=O)C2)cc1 (configuration not stated)	9	-10	-2	2	-6	-5	x	x
COc1ccc(-n2c(C)c(C(C)=O)c3cc(OC(C)=O)ccc32)cc1	82*	30	-1	19	37	-1	86*	6
Cc1ccccc1Sc1ccc(N)cn1	5	5	x	-37	-50	x	x	x
CSc1nc(SCC(=O)NCc2ccco2)c2c3c(sc2n1)COC(C)(C)C3	51*	-41	-1	1	-5	-2	41*	68*
CC1Cc2ccccc2N1S(=O)(=O)c1cnc[nH]1 (configuration not stated)	-2	-1	-2	18	8	-2	x	x
O=c1c2c3nc4ccccc4nc3n(/N=C/c3ccccn3)c2ncn1-c1ccccc1	74*	-238	0	-19	28	1	49*	55*
Cc1ccccc1C(=O)NC(=S)NCc1ccccc1	13	-10	-1	-17	-13	-1	x	x
Cc1cccn2c(=O)c3cc(C(=O)NCCc4ccccc4)c(=N)n(Cc4ccco4)c3nc12	100*	-27	9.1*	-42	22	-4	92*	14
Cc1nnc2n(-c3ccccc3)c(=O)c3c4c(sc3n12)COC(C(C)C)C4 (configuration not stated)	28	-12	-2	12	-13	-2	x	x
N#Cc1c(C(F)(F)F)cc(-c2ccc(F)cc2)nc1SCC(=O)O	-22	-25	-3	15	-6	-1	x	x
COc1cc(OC)cc(-c2nnc(NC(=O)CCS(=O)(=O)c3ccc(F)cc3)o2)c1	59*	4	x	14	-9	x	55*	65*
COc1cc(OC)c(OC)cc1/C=N/Nc1ncnc2c1[nH]c1ccccc12	84*	36	-4	-73	36	-1	55*	12
Oc1cc(-c2ccc(N3CCCCC3)nc2)cc2cccnc12	98*	x	x	-75	-83	x	97*	50*
C#CCOCCOCCOCCNc1nc(N2CCN(C(=O)CCCCCCCCCCNC(=O)Cn3cc(C[C@@H](C)O)nn3)CC2)nc(N2CCN(C(=O)CCCCCCCCCCNC(=O)[C@@H]([C@H](C)O)n3cc(C)nn3)CC2)n1	54*	x	x	-10	28	x	18	x
